In data set [1] the target is Glucagon receptor (Homo sapiens, UniProt P47871). Description: In vitro binding affinity for recombinant human glucagon receptor (hGGR) in BHK cells. It is filed as cell-based. A digest of the protocol:
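Membranes (4 µg) from BHK cells expressing the cloned human glucagon receptor. Compounds were diluted in DMSO, and a glucagon standard curve was run. IC50 given as mean ± SD, n = 3.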

The nature of data set [2]: Turnover in rat liver microsomes. It is filed as ADME, Microsome. The method, boiled down:
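Rat liver microsomes (0.331 mg/mL protein) with 10 µM compound, 1 mM UDP-GA and 1 mM NADPH in KH2PO4 buffer, pH 7.4, at 37 °C. Sampled at 0-30 min (n = 3), stopped with MeCN. Rate was taken from parent disappearance by LC-MS.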

The record followed here is ChEMBL document CHEMBL1135694, “Optimization of alkylidene hydrazide based human glucagon receptor antagonists. Discovery of the highly potent and orally available 3-cyano-4-hydroxybenzoic acid [1-(2,3,5,6-tetramethylbenzyl)-1H-indol-4-ylmethylene]hydrazide” (J Med Chem, 2002).

Glucagon receptor, sequence (P47871 whole entry): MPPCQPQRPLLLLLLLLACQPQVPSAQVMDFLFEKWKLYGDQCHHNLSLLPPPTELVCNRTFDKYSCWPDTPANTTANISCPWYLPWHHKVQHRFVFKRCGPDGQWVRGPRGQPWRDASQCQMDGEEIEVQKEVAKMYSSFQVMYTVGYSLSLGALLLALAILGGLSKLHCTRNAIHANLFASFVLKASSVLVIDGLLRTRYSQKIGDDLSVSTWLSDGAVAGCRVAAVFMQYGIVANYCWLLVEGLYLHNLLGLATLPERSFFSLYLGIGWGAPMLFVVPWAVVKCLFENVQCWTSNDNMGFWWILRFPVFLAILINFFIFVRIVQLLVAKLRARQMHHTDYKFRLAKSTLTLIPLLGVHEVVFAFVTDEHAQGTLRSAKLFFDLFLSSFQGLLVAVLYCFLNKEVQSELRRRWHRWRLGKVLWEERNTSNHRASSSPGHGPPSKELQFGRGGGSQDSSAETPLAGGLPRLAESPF

For orientation: IC50 means the concentration needed to halve the response being measured. As for `O=C(N/N=C/c1ccc(CS(=O)(=O)C2CCCC2)c2ccccc12)c1ccc(O)c(Cl)c1`, the IC50 in data set [1] turned out to be 221 nM. Take `O=C(N/N=C/c1cccc2c(OCc3ccc(OC(F)(F)F)cc3)cccc12)c1ccc(O)c(Cl)c1`: the IC50 in data set [1] came out at 12.9 nM.

For the molecule `COCc1ccc(/C=N/NC(=O)c2ccc(O)c(Cl)c2)c2ccccc12`, in data set [1], the IC50 came to 75.5 nM. The molecule `O=C(N/N=C/c1cccc2c(CO)cccc12)c1ccc(O)c(Cl)c1` gave a Metabolism in data set [2] of 225 pmol/min/mg. The IC50 in data set [1] stood at 200 nM. Take `O=C(N/N=C/c1cn(Cc2ccc(OC(F)F)cc2)c2ccccc12)c1ccc(O)c(Cl)c1`: the IC50 in data set [1] stood at 305 nM. With `COc1cc(NC(=O)CCc2ccc(C(F)(F)F)cc2)ccc1/C=N/NC(=O)c1ccc(O)c(C#N)c1`, in data set [1], the IC50 came to 15.7 nM. `COc1cc(OCCN2CCc3ccccc3C2)ccc1/C=N/NC(=O)c1ccc(O)c(Cl)c1` came in with a Metabolism in data set [2] of 322 pmol/min/mg. Besides, in data set [1], the IC50 is 120 nM.

The molecule `CCN(CC)C(=O)Cc1ccc(/C=N/NC(=O)c2ccc(O)c(Cl)c2)c2ccccc12` had a Metabolism in data set [2] of 323 pmol/min/mg. In addition, the IC50 in data set [1] is 22.6 nM.

`CC(C)c1ccc(Cn2ccc3c(/C=N/NC(=O)c4ccc(O)c(Cl)c4)cccc32)cc1`: the Metabolism in data set [2] is 48 pmol/min/mg. For the same molecule, the IC50 in data set [1] came out at 23 nM.

`NC(=O)[C@H](Cc1ccccc1)NCc1ccc(/C=N/NC(=O)c2ccc(O)c(Cl)c2)c2ccccc12`: in data set [2], the Metabolism is 178 pmol/min/mg. The IC50 in data set [1] was 61.8 nM.

Take `CCC1CCCCN1C(=O)Cc1ccc(/C=N/NC(=O)c2ccc(O)c(Cl)c2)c2ccccc12` (stereo unspecified): in data set [2], the Metabolism came to 279 pmol/min/mg. In addition, the IC50 in data set [1] came to 7.4 nM. `CCN(CC)C(=O)Cc1ccc(/C=N/NC(=O)c2ccc(O)c(C#N)c2)c2ccccc12` yielded a Metabolism in data set [2] of 130 pmol/min/mg. In data set [1], the IC50 was 16.5 nM. `COc1cc(/C=N/NC(=O)c2ccc(O)c(Cl)c2)cc(Cl)c1OCCN1CCc2ccccc2C1`: the IC50 in data set [1] worked out at 485 nM. The molecule `O=C(N/N=C/c1ccc(CO)c2ccccc12)c1ccc(O)c(Cl)c1` returned a Metabolism in data set [2] of 75 pmol/min/mg. Besides, the IC50 in data set [1] was 41.1 nM. As to `COc1cc(/C=N/NC(=O)c2ccc(O)c(Cl)c2)ccc1NC(=O)Cc1csc2ccccc12`, the Metabolism in data set [2] was 74 pmol/min/mg. Also, the IC50 in data set [1] is 63.2 nM. In data set [2], `O=C(N/N=C/c1ccc(CC(=O)N2CCN(c3ccccc3F)CC2)c2ccccc12)c1ccc(O)c(Cl)c1` displayed a Metabolism of 178 pmol/min/mg. In addition, the IC50 in data set [1] stood at 7.9 nM. Taken in the same sequence, the figures for `COc1ccc2oc(C(=O)Nc3ccc(/C=N/NC(=O)c4ccc(O)c(Cl)c4)c(OC)c3)cc2c1` were 31 pmol/min/mg and 90.6 nM. In the same order, the values of `COc1cc(NC(=O)CSc2ccc(OC(F)(F)F)cc2)ccc1/C=N/NC(=O)c1ccc(O)c(Cl)c1` are 23 pmol/min/mg and 14.5 nM. With `CN(C)CCN(C)C(=O)Cc1ccc(/C=N/NC(=O)c2ccc(O)c(Cl)c2)c2ccccc12`, the IC50 in data set [1] is 441 nM. For the molecule `O=C(N/N=C/c1ccc(OCCNCCc2ccc(Br)cc2)c2ccccc12)c1ccc(O)c(Cl)c1`, the Metabolism in data set [2] amounted to 250 pmol/min/mg. For the same molecule, the IC50 in data set [1] stood at 19.7 nM. In the same order, the values of `O=C(N/N=C/c1cccc2c1ccn2Cc1ccc(C(F)(F)F)cc1)c1ccc(O)c(Cl)c1` are 116 pmol/min/mg and 33.8 nM. In data set [2], `O=C(N/N=C/c1ccc(CN2CCN(Cc3ccc(Cl)cc3)CC2)c2ccccc12)c1ccc(O)c(Cl)c1` came in with a Metabolism of 51 pmol/min/mg. Also, the IC50 in data set [1] was determined as 96.7 nM. For the molecule `O=C(N/N=C/c1ccc(O)c2ccccc12)c1ccc(O)c(Cl)c1`, the IC50 in data set [1] stood at 203 nM. On the same count and under the same terms, as for `O=C(N/N=C/c1ccc(N(C(=O)C2CCCC2)C(=O)C2CCCC2)c2ccccc12)c1ccc(O)c(Cl)c1`, the figure is 3.4 nM. The molecule `CC(C)S(=O)(=O)Cc1ccc(/C=N/NC(=O)c2ccc(O)c(C#N)c2)c2ccccc12` registered a Metabolism in data set [2] of 31 pmol/min/mg. In addition, in data set [1], the IC50 was 163 nM. In the same order, the values of `O=C(N/N=C/c1ccc(CC(=O)N2CCN(Cc3ccccc3)CC2)c2ccccc12)c1ccc(O)c(Cl)c1` are 359 pmol/min/mg and 9.2 nM. `N#Cc1cc(C(=O)N/N=C/c2ccc(CO)c3ccccc23)ccc1O` came in with a Metabolism in data set [2] of 37 pmol/min/mg. In addition, the IC50 in data set [1] amounted to 29.8 nM. In the case of `CCN(CC)C(=O)Cn1ccc2c(/C=N/NC(=O)c3ccc(O)c(Cl)c3)cccc21`, the Metabolism in data set [2] amounted to 165 pmol/min/mg. For the same molecule, in data set [1], the IC50 amounted to 2540 nM. As for `N#Cc1cc(C(=O)N/N=C/c2ccc(N(C(=O)C3CCCC3)C(=O)C3CCCC3)c3ccccc23)ccc1O`, the Metabolism in data set [2] worked out at 250 pmol/min/mg. Moreover, the IC50 in data set [1] came to 2.8 nM. On to `O=C(N/N=C/c1ccc(C(=O)N2CCN(Cc3ccc(Cl)cc3)CC2)c2ccccc12)c1ccc(O)c(Cl)c1`, for which, in data set [2], the Metabolism came to 77 pmol/min/mg. Besides, the IC50 in data set [1] worked out at 11.3 nM. In data set [2], `CC(C)(C)C(=O)Nc1ccc(/C=N/NC(=O)c2ccc(O)c(Cl)c2)c2ccccc12` displayed a Metabolism of 45 pmol/min/mg. Besides, in data set [1], the IC50 was 33 nM. In the case of `N#Cc1cc(C(=O)N/N=C/c2ccc(C(=O)N3CCN(Cc4ccc(Cl)cc4)CC3)c3ccccc23)ccc1O`, the Metabolism in data set [2] is 53 pmol/min/mg. For the same molecule, the 50% inhibitory concentration (IC50) in data set [1] was found to be 4.9 nM. As to `COc1cc(OCCNCc2ccc(C(F)(F)F)cc2)ccc1/C=N/NC(=O)c1ccc(O)c(Cl)c1`, the IC50 in data set [1] was determined as 133 nM. `O=C(N/N=C/c1ccc(OCCNCc2ccc(OC(F)(F)F)cc2)c2ccccc12)c1ccc(O)c(Cl)c1`: in data set [2], the Metabolism is 167 pmol/min/mg. Besides, the IC50 in data set [1] is 27.7 nM. In data set [2], `O=C(COc1ccc(/C=N/NC(=O)c2ccc(O)c(Cl)c2)c2ccccc12)NC1CCN(Cc2ccccc2)C1` (stereo unspecified) had a Metabolism of 187 pmol/min/mg. In data set [1], the IC50 was 89.3 nM. As to `O=C(N/N=C/c1ccc(CC(=O)N2CCN(Cc3ccc(Cl)cc3)CC2)c2ccccc12)c1ccc(O)c(Cl)c1`, in data set [2], the Metabolism was found to be 101 pmol/min/mg. Moreover, the IC50 in data set [1] was 4.6 nM. Turning to `O=C(N/N=C/c1ccc(OCCNCc2ccccc2OC(F)(F)F)c2ccccc12)c1ccc(O)c(Cl)c1`, in data set [2], the Metabolism was found to be 233 pmol/min/mg. For the same molecule, the IC50 in data set [1] was 54.3 nM. In the same order, the values of `CN(C)c1ccc(C(=O)n2cc(/C=N/NC(=O)c3ccc(O)c(C#N)c3)c3ccccc32)cc1` are 606 pmol/min/mg and 19.1 nM. Take `CN(C)CCN(Cc1ccccc1)C(=O)Cc1ccc(/C=N/NC(=O)c2ccc(O)c(Cl)c2)c2ccccc12`: the IC50 in data set [1] turned out to be 6.2 nM. Molecule `O=C(N/N=C/c1ccc(OCC(=O)N2CC=C(c3ccc(Br)cc3)CC2)c2ccccc12)c1ccc(O)c(Cl)c1` came in with a Metabolism in data set [2] of 44 pmol/min/mg. For the same molecule, in data set [1], the IC50 is 6.6 nM.

On to `O=C(N/N=C/c1ccc(OCC(=O)N2CCC(O)(c3ccc(Br)cc3)CC2)c2ccccc12)c1ccc(O)c(Cl)c1`, for which the IC50 in data set [1] was 11.4 nM. In data set [2], `COc1cc(NC(=O)Cc2cccc(C(F)(F)F)c2)ccc1/C=N/NC(=O)c1ccc(O)c(C#N)c1` registered a Metabolism of 51 pmol/min/mg. The IC50 in data set [1] amounted to 47.8 nM. Take `O=C(N/N=C/c1cccc2c1ccn2Cc1ccc(OC(F)(F)F)cc1)c1ccc(O)c(Cl)c1`: the IC50 in data set [1] is 22.9 nM. In turn, `N#Cc1cc(C(=O)N/N=C/c2cccc3c2ccn3Cc2ccc(C(F)(F)F)cc2)ccc1O` had a Metabolism in data set [2] of 59 pmol/min/mg. In addition, in data set [1], the IC50 amounted to 22.3 nM. In the same order, the values of `CC(C)CS(=O)(=O)c1ccc(/C=N/NC(=O)c2ccc(O)c(Cl)c2)c2ccccc12` are 110 pmol/min/mg and 181 nM. Regarding `Cc1cc(C)c(Cn2ccc3c(/C=N/NC(=O)c4ccc(O)c(Cl)c4)cccc32)c(C)c1`, the IC50 in data set [1] is 5.8 nM. Regarding `CC1CCCCN1C(=O)Cc1ccc(/C=N/NC(=O)c2ccc(O)c(C#N)c2)c2ccccc12` (stereo unspecified), in data set [2], the Metabolism was found to be 65 pmol/min/mg. The IC50 in data set [1] was found to be 11.6 nM. With `O=C(N/N=C/c1ccc(OCC(=O)N2CCc3ccccc3C2)c2ccccc12)c1ccc(O)c(Cl)c1`, the Metabolism in data set [2] amounted to 254 pmol/min/mg. Moreover, the IC50 in data set [1] turned out to be 13.8 nM. `COc1cc(NC(=O)CCc2ccc(C(F)(F)F)cc2)ccc1/C=N/NC(=O)c1ccc(O)c(Cl)c1.O`: the Metabolism in data set [2] is 107 pmol/min/mg. Also, the IC50 in data set [1] is 21.2 nM.

`O=C(N/N=C/c1ccc(NC(=O)C2CCCC2)c2ccccc12)c1ccc(O)c(Cl)c1`: the Metabolism in data set [2] is 134 pmol/min/mg. In addition, the IC50 in data set [1] was 38.8 nM. `O=C(N/N=C/c1ccc(CO)c2ccccc12)c1ccc(O)c(F)c1` gave a Metabolism in data set [2] of 89 pmol/min/mg. The IC50 in data set [1] is 29.4 nM.

In the case of `CC1CCCCN1C(=O)Cc1ccc(/C=N/NC(=O)c2ccc(O)c(Cl)c2)c2ccccc12` (stereo unspecified), the Metabolism in data set [2] was found to be 267 pmol/min/mg. Further, in data set [1], the IC50 was determined as 8.3 nM. In turn, `N#Cc1cc(C(=O)N/N=C/c2ccc(OCC(=O)N3CC=C(c4ccc(Br)cc4)CC3)c3ccccc23)ccc1O` had a Metabolism in data set [2] of 50 pmol/min/mg. Also, the IC50 in data set [1] came out at 6.1 nM. In data set [2], `CCN(CC)C(=O)COc1ccc(/C=N/NC(=O)c2ccc(O)c(Cl)c2)c2ccccc12` displayed a Metabolism of 302 pmol/min/mg. Also, in data set [1], the IC50 is 49.7 nM. On to `COc1cc(NC(=O)Cc2ccc(Cl)cc2)ccc1/C=N/NC(=O)c1ccc(O)c(C#N)c1`, for which the IC50 in data set [1] was 28.7 nM. Turning to `O=C(N/N=C/c1cn(Cc2ccccc2)c2ccccc12)c1ccc(O)c(Cl)c1`, the IC50 in data set [1] turned out to be 615 nM. In the case of `N#Cc1cc(C(=O)N/N=C/c2cn(C(=O)CC3CCCC3)c3ccccc23)ccc1O`, in data set [2], the Metabolism was found to be 136 pmol/min/mg. The IC50 in data set [1] stood at 6.4 nM. On to `CCN(CC)C(=O)c1ccc(/C=N/NC(=O)c2ccc(O)c(Cl)c2)c2ccccc12`, for which, in data set [2], the Metabolism is 124 pmol/min/mg. Moreover, the IC50 in data set [1] is 35.4 nM. In data set [2], `O=C(N/N=C/c1ccc(C(=O)NCCc2ccc(Cl)cc2)c2ccccc12)c1ccc(O)c(Cl)c1` returned a Metabolism of 32 pmol/min/mg. Moreover, the IC50 in data set [1] came to 5.9 nM. For `COc1cc(NC(=O)CCc2ccc(C(F)(F)F)cc2)ccc1/C=N/NC(=O)c1ccc(O)c(Cl)c1`, the IC50 in data set [1] came out at 33.5 nM. Take `O=C(N/N=C/c1ccc2c(ccn2Cc2ccc(OC(F)(F)F)cc2)c1)c1ccc(O)c(Cl)c1`: the IC50 in data set [1] was determined as 286 nM. Consider `O=C(COc1ccc(/C=N/NC(=O)c2ccc(O)c(Cl)c2)c2ccccc12)Nc1ccc(Cl)cc1`, for which the IC50 in data set [1] was 51.7 nM. Consider `O=C(N/N=C/c1ccc(OCCNCc2ccc(Cl)c(Cl)c2)c2ccccc12)c1ccc(O)c(Cl)c1`, for which the half-maximal inhibitory concentration (IC50) in data set [1] came out at 14.7 nM.
